Source: ChEMBL document CHEMBL1145117, “Structures and cytotoxic properties of trichoverroids and their macrolide analogues produced by saltwater culture of Myrothecium verrucaria” (J Med Chem, 2003)

Assays:
[1] = test system: MDA-N; assay: In vitro antitumor activity against breast MDA-N tumor cell lines; assay type: functional, cell-based, Homo sapiens; conditions: Homo sapiens, MDA-N
[2] = test system: UACC-62; assay: In vitro antitumor activity against melanoma UACC-62 tumor cell lines; assay type: functional, cell-based, Homo sapiens; conditions: Homo sapiens, UACC-62
[3] = test system: SK-MEL-2; assay: In vitro antitumor activity against melanoma SK-MEL-2 tumor cell lines; assay type: functional, cell-based, Homo sapiens; conditions: Homo sapiens, SK-MEL-2
[4] = test system: MDA-MB-435; assay: In vitro antitumor activity against breast MDA-MB-435 tumor cell lines; assay type: functional, cell-based, Homo sapiens; conditions: Homo sapiens, MDA-MB-435
[5] = test system: NCI-H226; assay: In vitro antitumor activity against NSCL NCI-H226 tumor cell lines; assay type: functional, cell-based, Homo sapiens; conditions: Homo sapiens, NCI-H226
[6] = test system: HL-60; assay: In vitro antitumor activity against leukemia HL-60(TB) tumor cell lines; assay type: functional, cell-based, Homo sapiens; conditions: Homo sapiens, HL-60
[7] = test system: MOLT-4; assay: In vitro antitumor activity against leukemia MOLT-4 tumor cell lines; assay type: functional, cell-based, Homo sapiens; conditions: Homo sapiens, MOLT-4
[8] = test system: HCT-116; assay: In vitro antitumor activity against colon HCT116 tumor cell lines; assay type: functional, cell-based, Homo sapiens; conditions: Homo sapiens, HCT-116
[9] = test system: NCI-H522; assay: In vitro antitumor activity against NSCL NCI-H522 tumor cell lines; assay type: functional, cell-based, Homo sapiens; conditions: Homo sapiens, NCI-H522
[10] = test system: RXF 393; assay: In vitro antitumor activity against renal RXF 393 tumor cell lines; assay type: functional, cell-based, Homo sapiens; conditions: Homo sapiens, RXF 393
[11] = test system: MC-38; assay: Selectivity was evaluated against murine tumor ZC38 colon adenocarcinoma cell lines- ZCFU-GM normal bone marrow cell lines at a concentration of 550 ug/mL; assay type: functional, Mus musculus
Outline: (§1)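 Disk diffusion soft agar colony formation assay with zone units read for murine L1210, C38 and CFU-GM (bone marrow) cells and for human H116, H125 and CEM cells. Selectivity is the zone-unit difference between the paired cell lines. A solid tumor minus leukemia or normal difference above 250 units counts as solid tumor selective.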

[12] = test system: MCF7; assay: In vitro antitumor activity against breast MCF-7 tumor cell lines; assay type: functional, cell-based, Homo sapiens; conditions: Homo sapiens, MCF7
[13] = test system: HCT-15; assay: In vitro antitumor activity against colon HCT-15 tumor cell lines; assay type: functional, cell-based, Homo sapiens; conditions: Homo sapiens, HCT-15
[14] = test system: A549; assay: In vitro antitumor activity against NSCL A549/ATCC tumor cell lines; assay type: functional, cell-based, Homo sapiens; conditions: Homo sapiens, A549
[15] = test system: MC-38; assay: Selectivity was evaluated against Murine tumor ZC38 colon adenocarcinoma cell lines- ZL1210 lymphocytic leukemia cell lines at a concentration of 550 ug/mL; assay type: functional, Mus musculus; outline: as §1
[16] = test system: A498; assay: In vitro antitumor activity against renal A498 tumor cell lines; assay type: functional, cell-based, Homo sapiens; conditions: Homo sapiens, A498
[17] = test system: M14; assay: In vitro antitumor activity against melanoma M14 tumor cell lines; assay type: functional, cell-based, Homo sapiens; conditions: Homo sapiens, M14
[18] = Selectivity was evaluated against human ZH116 colon cell lines-CEM lymphocytic leukemia cell lines at a concentration of 550 ug/mL; assay type: functional; outline: as §1
[19] = test system: NCI-H125; assay: Selectivity was evaluated against human ZH125 lung non small cell carcinoma cell lines-CEM lymphocytic leukemia cell lines at a concentration of 550 ug/mL; assay type: functional; outline: as §1
[20] = test system: 786-0; assay: In vitro antitumor activity against renal 786-0 tumor cell lines; assay type: functional, cell-based, Homo sapiens; conditions: Homo sapiens
[21] = test system: COLO 205; assay: In vitro antitumor activity against colon COLO 205 tumor cell lines; assay type: functional, cell-based, Homo sapiens; conditions: Homo sapiens, COLO 205
[22] = Activity relative to compound 3 (set to 1.0) was evaluated against H116 colon tumor cell lines; assay type: functional, Homo sapiens
Outline: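 Disk diffusion soft agar colony formation assay on human H116 colon tumor cells, with 15 µL of sample applied to a disk and zone units read. Relative activity = (dilution required for 500 zone units × 100)/(mg/mL), normalised to a reference compound set at 1.0.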

[23] = test system: L1210; assay: Selectivity was evaluated murine tumor against ZL1210 lymphocytic leukemia cell lines- ZCFU-GM normal bone marrow cell lines at a concentration of 550 ug/mL; assay type: functional, Mus musculus; outline: as §1
[24] = test system: CCRF-CEM; assay: In vitro antitumor activity against leukemia CCRF-CEM tumor cell lines; assay type: functional, cell-based, Homo sapiens; conditions: Homo sapiens, CCRF-CEM
[25] = species: Homo sapiens; assay: Concentration giving 500 zone units against H116 colon tumor cell lines; assay type: functional
Outline: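 Disk diffusion soft agar colony formation assay on human H116 colon tumor cells. Each sample was applied to a disk as 15 µL, and activity was read as zone units. The value is the sample concentration that gave 500 zone units.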

C/C1=C\C(=O)OC[C@]23CC[C@](C)(O)[C@H]4C[C@@]5(O)[C@H](O[C@H]42)[C@H](O)[C@@H](OC(=O)/C=C\C=C\[C@@H]2O[C@H](C1)O[C@H]2C)[C@]35C [Miophytocen C]
IC50 [1]: > 10 µM | IC50 [2]: > 10 µM | IC50 [3]: > 10 µM | IC50 [4]: > 10 µM | IC50 [5]: > 10 µM | IC50 [6]: > 10 µM | IC50 [7]: > 10 µM | IC50 [8]: > 10 µM | IC50 [9]: > 10 µM | IC50 [10]: > 10 µM | Selectivity [11]: -50 zone unit | IC50 [12]: > 10 µM | IC50 [13]: > 10 µM | IC50 [14]: > 10 µM | Selectivity [15]: -350 zone unit | IC50 [16]: > 10 µM | IC50 [17]: > 10 µM | Selectivity [18]: -50 zone unit | Selectivity [19]: -50 zone unit | IC50 [20]: > 10 µM | IC50 [21]: > 10 µM | Relative activity [22]: 1 | Selectivity [23]: 300 zone unit | IC50 [24]: > 10 µM | Concentration [25]: 550 µg/mL
